Test results from the EternaBench riboswitch data.

Test system: MS2 coat protein
Assay: apparent Kd, MS2 coat protein; higher = weaker binding; RNA-MaP array; FMN 200 µM where present
How it was run: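 The titrant was SNAP-549-labelled MS2 coat protein, run from 0.7 or 1.5 nM in doubling steps to 3 µM. It was applied to designs transcribed by stalled E. coli RNA polymerase on Illumina sequencing-chip clusters, without ligand first and then with constant ligand, in 100 mM Tris-HCl pH 7.5, 80 mM KCl, 4 mM MgCl2, BSA, DTT, yeast tRNA and Tween-20. The apparent Kd is the median of filtered per-cluster binding-curve fits, with green signal normalised to red-channel RNA signal and control-cluster median Fmax.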

[1] = designed as: OFF switch for flavin mononucleotide, no ligand
[2] = ligand present: flavin mononucleotide, designed as: OFF switch for flavin mononucleotide
[3] = designed as: ON switch for flavin mononucleotide, no ligand
[4] = ligand present: flavin mononucleotide, designed as: ON switch for flavin mononucleotide

| Sequence | apparent Kd [1] [nM] | apparent Kd [2] [nM] | apparent Kd [3] [nM] | apparent Kd [4] [nM] |
| --- | --- | --- | --- | --- |
| GCGAAUUAGUGAGGAUAUACAUAAUUUAUAACUGUAGAAGGCACAAUCCUCAAGACAUGAGGAUCACCCAUGUGGUAUUACGCU | 151 | 911 | – | – |
| UUACUGUAAUAGAAGGGUAUUUGGGUAGUACAUGAGGAUCACCCAUGUUUUAUAGGAUAUGUUUAUAGUUUUUAAUCAAGUUUA | 85.1 | 62.3 | – | – |
| GGGCAAAAGUAGAAGGGAUAUACGAAAAGUAUAUCAGGAUAUACAUGAGGAUCACCCAUGUUCUGAAAGUGAAAAUCCUCCCUA | 40.8 | 317 | – | – |
| CUAUGAGCGAUAGGAUAUACUGAGAUUGAGUGGGUAGAAGGAUCGAUAGUGUAGAAGACAUGAGGAUCACCCAUGUUAUGGGUU | – | – | 726 | 501 |
| CUUAUGUGAGGAUAUCAGUAGUAAAAAAAUAAAAUUACUACUGAGAAGGCACAUGAGGAUCACCCAUGUGCCUC | 14.4 | 13.4 | – | – |
| ACUAUACGAGGAUAUACUGUCGGGCCUCGGACAUACAUACGACAUGAGGAUCACCCAUGUAGAAGGCGUUUACU | 30.4 | 68.4 | – | – |
| UUAUUAUGUGUAGGAUAUGCAUAUUAUUAUUAUGCAGAAGGACAUGAGGAUCACCCAUGUAUAUUAUUAUUAUAUAUUAUAUGU | 21.1 | 44.2 | – | – |
| ACUAUACGAGGAUAUACUGUCAGGCCUCAGACAUAAAUAAGACAUGAGGAUCACCCAUGUAGAAGGCGUUUACU | 31.3 | 48 | – | – |
| GGUGCUAUGUAGAAGGCAGAUCUGAUUCAGAUCUGAGGAUAUACAUGAGGAUCACCCAUGUUAUGCACCAGCACGAGAGUGCAG | 8.07 | 14 | – | – |
| GUAGAGGAUUGAGGAUAUGCAGAGAGAUCAUGCGCGUCGCGCACAUGAGGAUCACCCAUGUAAGAGCAGAAGGUAACUAUGAAC | 66.8 | 43.4 | – | – |
| AUUAUACAUGAGGAUCACCCAUGUAAUUAAUCUAGUAAGAUCUAGGAUAUCAGCUCGUUUAGAGCUGAGAAGGAGAUCACAUGU | – | – | 53.5 | 21 |
| GGAAAGCGAGGAUAUACAUGAGGAUCACCCAUGUUAACAAACAAACAAACAAACAAAAGUAGAAGGCGCAAAAU | 37 | 36.5 | – | – |
| GACAUGAGGAUCACCCAUGUACAGAUAGAGGAACUCUAAUUGAGAAGGGACUUGAAACAAUCAUGUCAGGAUAUCAGUGGCGAC | – | – | 86.7 | 41 |
| GCAUGUAAGCAGAAGGGCAGAUAUUUUGAUACUGCAGGAUAUGCAGAAUCAUAUCCACAUGAUAACAUGAGGAUCACCCAUGUA | 32.3 | 29 | – | – |
| AAUCAUGUCCGAGGAUAUCUGGAAACAUUUUCAAGAGAAGGCGGACAUGAGGAUCACCCAUGUCUCUCCUCAUCAACUACAAAU | 14.6 | 89 | – | – |
| AGACCCAUGACAUGAGAUGACAUGAGGAUCACCCAUGUUUACGAGGAUAUGUUGAUGAAACAUCAACAGAAGGUGUAAUGGGCU | 21.2 | 28.9 | – | – |
| GAGCUAUGAGGAUAUGCAUAUAUGCGGUUUCGUGUGGUACUACAUGAGGAUCACCCAUGUAGAAGGCGUGGCUG | 17.2 | 17 | – | – |
| ACAUUCUUUCGAGGAUAUCGGUGAUUAAUUUUACGAGAAGGCGAUUUAAGAUAUAAUAUUUUAGACAUGAGGAUCACCCAUGUA | – | – | 26.1 | 24.1 |
| UGUCGGAGCAGAGGAUAUUACAUGAGGAUCACCCAUGUAUGAACCAAUAGCUGGAAACAGCAAUGUGAGAAGGCUGCUCCGACA | 5.47 | 52.3 | – | – |
| GUUAGACAUGAGGAUCACCCAUGUGAGGAUAUGAUGCGAUCGUGAUGAAAUGAUCGCAUCAGAAGGCACAUAUG | 153 | 423 | – | – |
| CAACCGUUGCAGAAGGUUAAAUAAUUUCUCAUCUUGUUUACAUGAGGAUCACCCAUGUAUUUGUUGAAGGAUAUGCAAGUGUUG | 8.58 | 8.21 | – | – |
| GUAUUUAUAUAAGGAUAUAAGUCUAGGACAUGAGGAUCACCCAUGUGUGUCUUAGAAGGUAUAUAGGUAAUACUGUUACAGUAA | – | – | 86.1 | 23.6 |
| CGCUACGUUUCGUAGCAGUGUCAUCGAGAAGGCCCUGACAUGAGGAUCACCCAUGUUGUUACAUGGGAGGAUAUCGAUGAUACU | – | – | 13.4 | 5.25 |
| AAAUUUAACGAAGGAUAUACUAACAUGAGGAUCACCCAUGUGUGCUUCGUGUUGCUGAAAUUCGGGUAGAAGGUCGUAUACAUA | 54.8 | 145 | – | – |
| AAUAUUUUUUGAGGAUAUUCAUACACUGUAUACGGAGAAGGCAAACAAUCAUGAGGACAUGAGGAUCACCCAUGUUGUGACCAU | – | – | 20.1 | 12.8 |
| AGUAAGAUGCAGAAGGUGUCAGCGAGAGCUACGACAUGAGGAUCACCCAUGUACUAGUGAGAGUACGAGGAUAUGCAUCUUACA | – | – | 37.3 | 13.9 |
| GUGGUCAGACAUGAGGAUCACCCAUGUGGAAUAAAUAACGAACAGGAUAUGCAAUAUAGGAUAUAGUAGAAGGGUUGAUUGGUG | – | – | 104 | 138 |
| CGAAAAUUUCAGAAGGACCAAUUCCACAUGAGGAUCACCCAUGUCGAUGGUAGGAUAUGGAGUUGUGGACAGGGUGGAUGUUCC | – | – | 122 | 12.6 |

| Sequence | apparent Kd [1] [nM] | apparent Kd [2] [nM] | apparent Kd [3] [nM] | apparent Kd [4] [nM] |
| --- | --- | --- | --- | --- |
| CAGGAGAACACAGGAUAUCCGUAAAACAUGAGGAUCACCCAUGUUUGUGGCCCGCCAGGGCUGACGGAGAAGGGUGACUCGCAC | – | – | 6.69 | 5.61 |
| AACAGGUUCACAUGAGGAUCACCCAUGUUAGCCUAACGUAGGAGAAGGGCGGUAGCUGGGCUGACGUAGGAUAUCCUACUGUGA | – | – | 10 | 5.79 |
| GUCGGAAACGACAAAAGUAUGGAUCCAGAAGGCAUGACACAUGAGGAUCACCCAUGUCUAAGAUAUGAGGAUAUGGAUCCAUAC | – | – | 4.97 | 4.71 |
| CAUUCCCGUCGAGGAUAUAUUAUAUGACAACAAACACAUACAUGAGGAUCACCCAUGUCCCAUGUAUAGAAGGCGACCUGCGUC | – | – | 46.6 | 99.3 |
| AAAUAACAUGAGGAUCACCCAUGUCCGCGCCAUCAAGGAUAUGGGUGCCGGCUAGGUCAGCUAGAAGGUGGUGGUG | – | – | 28.8 | 34.5 |
| AGUGUCAUCGAGAAGGCCUCAUUAACAUGAGGAUCACCCAUGUAAUAUGGGAGGAUAUCGAUGAUACAGCUACGUUUCGUAGCA | – | – | 216 | 55.2 |
| ACACAUGUCCGAGGAUAUCUGAGAUCAUUUUCAAGAGAAGGCGGACAUGAGGAUCACCCAUGUCUCUCCUCAUCAACUCCAAAU | 8.06 | 49.2 | – | – |
| GUUUCACAUGAGGAUCACCCAUGUGAGGAUAUCGAUUUGUUAACCGUAGUUAAUAGAUCGAGAAGGCGCGUGAU | 70.6 | 68.8 | – | – |
| CCAGAUUUCACAGGAUAUAUUGAUGACAUGAGGAUCACCCAUGUACCGGCAGUAGAAGGGUGAACGCACGUGACCACGUGCGUG | – | – | 54.1 | 14.9 |
| GUCAUUAAACAGAAGGUGUAGUACAUGAGGAUCACCCAUGUAUAACUAACUAAAUUUGUAAUUAACAAGGAUAUGUACUAAUCG | – | – | 6.58 | 6.63 |
| CUAUGCCGAACAGGAUAUUCGAUCAAAAGGAUAGAAGAAGGGUUACAUGAGGAUCACCCAUGUAUGCACAUGAGGAUCCCUUAA | 255 | 296 | – | – |
| GUGCCUUGGGAGAAGGUAUUAAGCAAAGCAAUAUAAGGAUAUUCAUACCGGAAACGGACAUGAGGAUCACCCAUGUGGCACAAA | – | – | 713 | 233 |
| GCCUUAUCCGUCAGGAUAUACAUUUUUUUGUUGUUGUAGAAGGGACAUGAGGAUCACCCAUGUACAUUACAUUG | 21.5 | 25.1 | – | – |
| UUGGACGUCGUAGGAUAGGUAGGAUAUUCCUACAUGAGGAUCACCCAUGUUGACAUGGAAGAAGGACAGAAGGACGAUGUCCAU | – | – | 142 | 5.7 |
| GUACUACAUGAGGAUCACCCAUGUCAGGAUAUGUGAAUUUCAUCAAAAGAUGAAAUUCGUAGAAGGGACAGUAC | 22.2 | 29.4 | – | – |
| CUGGGCGGAGGAUAUACAGGUUGGGCAUAAGUUCGGCUGGGACAUGAGGAUCACCCAUGUAGAAGGUUGUUUAG | 25.3 | 23.1 | – | – |
| AGCGGUGCAGGAUAUGGCCGAUCCCACAUGAGGAUCACCCAUGUAAAUAAAAUAAGAUCUCCAGAAGGGCAUCGCA | 30.4 | 15.6 | – | – |
| CUUUCGUGAGGAUAUGUGGCUUCGAUCGUAAAAUCGAGGCUACAGAAGGCACAUGAGGAUCACCCAUGUUCCUC | 36.2 | 528 | – | – |
| UUACUAUUGGAGAAGGGUCGAUCAUAUAGAAUGGCAGGAUAUCCAACAUGAGGAUCACCCAUGUUUCACCCAUAUGAGGAUCAC | 116 | 44.9 | – | – |
| AAACACAAACAUGAGGAUCACCCAUGUUAUGAAAAUACUGGGAGAAGGGCGAUUGCAAAGCAAUCGCAGGAUAUUCGUAUUGUG | – | – | 76.7 | 16.1 |
| CCUGAGUGUCUAGGAUAUGCAUACCCGAGCUUUGCAGAAGGAGACAUGAGGAUCACCCAUGUGGACUUGGCAGGUCUCGCACCA | 5.91 | 7.59 | – | – |
| GUGCGAGCCACAGGAUAUCUACAGAUUUAUCGUAGAGAAGGGUGACCUCGUGCACCACAUGAGGAUCACCCAUGUAACUAGGCG | – | – | 19.6 | 36.3 |
| GACGGAUGUAUAGGAUAUGCUGAGGAAUACUCAGCAGAAGGAUACAUGAGGAUCACCCAUGUAAUAAUAAUAAUAAUAACCGUC | 12.4 | 27.5 | – | – |
| CUUCUGUGAGGAUAUUGACCAGUAGCUGACCUAGUACUGGAUGAGAAGGCACAUGAGGAUCACCCAUGUGGCAC | 19.5 | 104 | – | – |
| ACUAGAUGAGGAUAUGCAUAUUUUCGUGUUCUUCUAGAUUAACAUGAGGAUCACCCAUGUAGAAGGCGUCAAUA | 16.1 | 18.9 | – | – |
| UGGUUGUGUGUUAGGAUAUGGUCUGGUGUUUCGGGCUAGAAGGGACAUGAGGAUCACCCAUGUGGCUGGCGGGU | 127 | 126 | – | – |
| GGAUCGAGUGUGAGGAUAUGCUGGUCCUUGGAUCAGCAGAAGGCACAUGAGGAUCACCCAUGUGAAGACGGUCC | 32.3 | 201 | – | – |
